Assay results published in article PMC6045486 (ACS Omega, 2018).

Assays:
CHO cells [1] = assay: Radiation-induced intracellular ROS level; format: cell-based, Chinese Hamster; conditions: 10 μM for 2 h, 2 Gy, 30 min postirradiation
How it was run: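 CHO cells were pretreated with 10 μM test compound for 2 h and then γ-irradiated. At 30 min postirradiation, 1 × 10⁴ cells were loaded with DCFDA (5 μM) for 30 min at 37 °C. DCF fluorescence was read on a plate reader (excitation 488 nm, emission 530 nm).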

CHO cells [2] = assay: Single-cell alkaline gel electrophoresis; format: cell-based, Chinese Hamster; conditions: 10 μM for 2 h, 4 Gy, 0 to 60 min
How it was run: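 CHO cells pretreated with 10 μM test compound for 2 h were washed, then irradiated at 4 Gy (⁶⁰Co, 1 Gy/min) in serum-free medium, with 10% FBS re-added afterwards. At 0, 30 and 60 min, about 15 000 cells in 0.8% low-melting agarose were lysed, electrophoresed under alkaline conditions and stained with SYBR Green II. Tail length and olive tail moment were measured in about 50 cells per slide. Mean ± SEM, n = 3.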

[3] = tested on: glutathione peroxidase (GPx); assay: GPx activity level in MCF7 cells; format: cell-based, human; conditions: MCF7, 25 μM, 48 h
How it was run: (§1)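 MCF7 cells were grown in DMEM with 10% FBS at 37 °C and 5% CO2, then exposed to 25 μM test compound (0.1% DMSO) for 48 h. Lysates were made in CelLytic M with protease inhibitor cocktail. About 100 μg protein was used for GSH, GSSG, GPx, GST and GR determinations, with protein measured by Bradford. Mean ± SEM, n = 3, versus DMSO control.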

CHO cells [4] = assay: Radiation-induced micronuclei assay and NDI in CHO cells; format: cell-based, Chinese Hamster; conditions: 4 Gy; for reduction in radiation-induced micronuclei formation: pretreatment 2 h, 18 h postirradiation
How it was run: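 CHO cells were pretreated with test compound (2.5–10 μM; 10 μM for NDI) for 2 h, washed with PBS and placed in serum-free medium. They were given 4 Gy ⁶⁰Co γ-rays at 1 Gy/min, then returned to 10% FBS. Cytochalasin B (4 μg/mL) was present for 18 h, and cells were stained with acridine orange. Micronuclei were scored in 500 binucleated cells. NDI was calculated from counts of mono- to tetranucleated cells among ≥500 viable cells.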

splenic lymphocytes = assay: MTT cytotoxicity assay, splenic lymphocytes; format: cell-based, BALB/c mice; conditions: read-out: IC50 (half maximal concentration to inhibit proliferation by 50%), 48 h
How it was run: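 Splenic lymphocytes freshly isolated from BALB/c mice and kept in RPMI-1640 with FBS and antibiotics at 37 °C in 5% CO2. About 2 × 10^3 cells per well, 12 h, then test compound at 5–100 μM (0.1% DMSO final) for 48 h. MTT absorbance read at 570 nm, with % cytotoxicity relative to the DMSO control. Mean ± SEM, n = 3.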

[5] = tested on: glutathione S-transferase (GST); assay: GST activity level in MCF7 cells; format: cell-based, human; conditions: MCF7, 25 μM, 48 h
How it was run: as §1

[6] = biological target: T1, thioredoxin reductase (TrxR) (Homo sapiens, UniProt Q16881); assay: TrxR activity level in MCF7 cells; format: cell-based; conditions: MCF7, 25 μM, 48 h
T1 sequence (Q16881 151-649 limits assumed): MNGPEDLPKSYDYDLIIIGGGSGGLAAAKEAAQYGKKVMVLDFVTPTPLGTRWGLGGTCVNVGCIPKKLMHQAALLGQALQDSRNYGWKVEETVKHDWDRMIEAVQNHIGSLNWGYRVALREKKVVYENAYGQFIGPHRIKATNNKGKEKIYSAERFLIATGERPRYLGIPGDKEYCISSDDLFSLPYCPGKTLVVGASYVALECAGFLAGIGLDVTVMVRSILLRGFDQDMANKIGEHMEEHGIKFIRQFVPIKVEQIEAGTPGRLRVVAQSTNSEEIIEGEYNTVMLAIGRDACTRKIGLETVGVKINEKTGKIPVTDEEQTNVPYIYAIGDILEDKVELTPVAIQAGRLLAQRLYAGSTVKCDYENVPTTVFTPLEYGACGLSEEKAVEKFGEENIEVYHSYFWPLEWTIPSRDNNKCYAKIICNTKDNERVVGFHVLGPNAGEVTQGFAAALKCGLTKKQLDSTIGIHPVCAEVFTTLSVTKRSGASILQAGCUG
How it was run: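 MCF7 lysates were prepared in CelLytic M with protease inhibitors after 48 h exposure to 25 μM test compound (0.1% DMSO). Thioredoxin reductase activity in about 100 μg protein was measured with a commercial kit; protein was measured by Bradford. Mean ± SEM, n = 3, versus DMSO control.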

MCF7 cells [7] = assay: MTT cytotoxicity assay, MCF7; format: cell-based, human; conditions: read-out: IC50 (half maximal concentration to inhibit proliferation by 50%), 48 h
How it was run: (§2)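 Cells kept in DMEM with 10% FBS and penicillin/streptomycin at 37 °C in 5% CO2. About 2 × 10^3 cells per well, 12 h attachment, then test compound at 5–100 μM (from DMSO stock; 0.1% DMSO final) for 48 h. MTT absorbance read at 570 nm, with % cytotoxicity relative to the 0.1% DMSO control. Mean ± SEM, n = 3.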

rat liver TrxR = biological target: T2, rat liver TrxR (Rattus norvegicus, UniProt O89049); assay: TrxR inhibition assay in cell-free system; format: biochemical; conditions: for inhibition of TrxR: cell-free, rat liver TrxR
T2 sequence (O89049 1-499): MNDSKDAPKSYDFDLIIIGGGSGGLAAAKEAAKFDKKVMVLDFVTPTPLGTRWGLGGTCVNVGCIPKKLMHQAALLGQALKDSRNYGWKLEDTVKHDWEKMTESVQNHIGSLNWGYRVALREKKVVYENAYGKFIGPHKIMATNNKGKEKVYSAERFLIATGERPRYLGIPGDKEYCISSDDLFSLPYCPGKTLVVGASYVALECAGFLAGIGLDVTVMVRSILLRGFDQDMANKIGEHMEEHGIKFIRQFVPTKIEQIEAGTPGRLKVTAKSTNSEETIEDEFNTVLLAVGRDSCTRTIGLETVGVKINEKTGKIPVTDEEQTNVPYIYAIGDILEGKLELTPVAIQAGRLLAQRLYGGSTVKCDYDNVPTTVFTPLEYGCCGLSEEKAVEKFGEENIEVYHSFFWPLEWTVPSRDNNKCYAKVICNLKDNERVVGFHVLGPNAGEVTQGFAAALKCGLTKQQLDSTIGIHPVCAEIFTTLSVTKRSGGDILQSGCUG
How it was run: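 Rat liver TrxR (50 nM) was preincubated at 37 °C for 30 min with 100 μM NADPH and test compound (5–100 μM) in 50 mM Tris–HCl, 1 mM EDTA, pH 7.4 (4% DMSO final). DTNB was then added and TNB formation followed at A412 for 5 min, against a no-enzyme blank and a compound blank. Activity is given as % of control. For reversibility, NADPH was varied 10–100 μM with compound fixed at 50 μM (Lineweaver–Burk).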

Chemical stability [8] = format: physicochemical; conditions: 10 μM, cell culture medium with 10% FBS, 1% DMSO, 37 °C, in 2.5 h
Chemical stability [9] = format: physicochemical; conditions: 10 μM, phosphate buffer pH 7.4, 1% DMSO, 37 °C, within 1 h
[10] = tested on: γ-glutamyl-cysteine ligase (γ-GCL); assay: mRNA expression of γ-GCL by RT-PCR in MCF7 cells; format: cell-based, human; conditions: MCF7, 25 μM, 48 h
How it was run: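 MCF7 cells were exposed to 25 μM test compound for 48 h. Total RNA was extracted with TRI reagent, and about 2 μg was reverse-transcribed. SYBR Green real-time PCR used γ-GCL-specific primers. CT values were normalised to β-actin and expression expressed relative to control. Mean ± SEM, n = 3.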

cells = assay: Toxicity in cells; format: cell-based; conditions: up to a concentration of 10 μM
How it was run: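 Cells were seeded at about 2 × 10³ per well and allowed to attach for 12 h. Lines were CHO, A549 and MCF7 in DMEM with 10% FBS, or fresh BALB/c mouse splenic lymphocytes in RPMI-1640. Cells were then exposed to test compound (5–100 μM, 0.1% DMSO) for 48 h. MTT was read at 570 nm, with % cytotoxicity taken versus control. Mean ± SEM, n = 3.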

CHO cells [11] = assay: MTT cytotoxicity assay, CHO; format: cell-based, Chinese Hamster; conditions: read-out: IC50 (half maximal concentration to inhibit proliferation by 50%), 48 h
How it was run: as §2

MCF7 cells [12] = assay: Intracellular redox state: ratio of GSH and GSSG in MCF7 cells; format: cell-based, human; conditions: MCF7, 25 μM, 48 h
How it was run: as §1

A549 cells = assay: MTT cytotoxicity assay, A549; format: cell-based, human; conditions: read-out: IC50 (half maximal concentration to inhibit proliferation by 50%), 48 h
How it was run: as §2

- percent inhibition in TrxR activity [6]: 58%
- nature of TrxR inhibition (rat liver TrxR; NADPH competition experiment, Lineweaver–Burk): reversible inhibition
- inhibition of TrxR (rat liver TrxR; 100 μM): 85–95%
- inhibition of TrxR (rat liver TrxR; up to a concentration of 50 μM): 15–25%
- Vmax (rat liver TrxR; compound 50 μM, NADPH 10–100 μM, unaffected versus control reaction): 1 nmol/min
- degraded in culture medium (10% FBS) (Chemical stability [8]): ~30%
- degraded in phosphate buffer (Chemical stability [9]): 65%
Substance: Hispolon [HS]
- reduction in the ROS level compared to radiation control (CHO cells [1]): 40%
- DNA damage parameters (TL, OTM) compared to radiation control (CHO cells [2]): significant decrease
- inhibition of GPx activity [3]: did not cause any significant change
- Nuclear division index (NDI) compared to radiation control (CHO cells [4]; 10 μM for 2 h): did not affect this much
- reduction in radiation-induced micronuclei formation (CHO cells [4]; 7.5 μM): 20%
- reduction in radiation-induced micronuclei formation (CHO cells [4]; 10 μM): 22%
- reduction in radiation-induced micronuclei formation (CHO cells [4]; up to 5 μM): did not affect
- IC50 (splenic lymphocytes): > 100 µM
- inhibition of GST activity [5]: did not cause any significant change
- IC50 (MCF7 cells [7]): 42 µM
- mRNA expression of γ-GCL compared to control cells [10]: marginal increase
- toxicity in cells (cells): < 10%
- IC50 (CHO cells [11]): > 100 µM
- increase in GSH/GSSG (MCF7 cells [12]): did not cause any significant change
- IC50 (A549 cells): 68 µM
